Only some compounds are listed: those with a hit (about 4.2% of all), similar ones and a draw of the others.
hERG protect: shields human hERG channel from block by proarrhythmic agents; Q12809; CHO-hERG, FluxOR thallium flux, dofetilide IC70 present; AID 1511; 0.51% of 310,000 active; activation (rescue from dofetilide block), less the hit threshold, % at 10 µM;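 active = activation above the mean of controls blocked by dofetilide plus 5 SD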;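 also: thallium influx through hERG after potassium depolarization seen as dye fluorescence rise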
KCC2 mod: KCC2 (human) Cl- transport modulation. Q9H2X9. KCC2 cells, thallium flux FluoZin-2 fluorescence. B-score of Tl+ flux slope (higher = more flux/activation; lower = inhibition) at 10 µM. 2.2% of 190,000 active. AID 1456;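 active = thallium flux slope and its plate-corrected score both differing from the plate sample mean at a set confidence after two filtering rounds, in either direction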;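 also: slope of fluorescence scaled to starting intensity during 10 to 20 s after thallium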
KCNQ1 pot: potentiators or activators of human KCNQ1 potassium channel | B-score at 10 µM | 0.35% of 310,000 active | P51787 | AID 2648 | CHO-K1 KCNQ1, thallium flux FluxOR fluorescence; hits give high values;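 active = fluorescence ratio B-score, a plate-corrected score, at least three library SD, with initial intensity B-score within 5 SD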
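assay system = KCNQ1-transfected CHO-K1 cells | medium = assay buffer with matched DMSO | probe or stimulus = depolarizing K+/Tl+ stimulus, K2SO4 and Tl2SO4 each 12.5 mM in 5x stock | dosing = single dose | incubation = dye 90 min, compound 20 min, room temperature | detection = kinetic FluxOR fluorescence, 10 s baseline plus 110 s post-stimulus | evaluation = ratio B score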
KCNQ1 block: human KCNQ1 channel inhibition; P51787; CHO-K1 KCNQ1, FluxOR thallium flux fluorescence; hits give high values; B-score at 10 µM; 1.3% of 310,000 active;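 active = compounds whose thallium flux B-score, printed positive for inhibition, exceeds three library SD while starting fluorescence stays within three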;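 also: channel opened by potassium depolarization with thallium stimulus after 20 min compound exposure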
AI-2 QS modul: Vibrio harveyi AI-2 quorum sensing modulation | Vibrio harveyi JMH597 AI-2 luminescence/OD600 ratio, 9 h; hits give low values; strain lacks LuxN and CqsS sensors; 0 = neutral-control median | 0.4% of 300,000 active | activity change, % at 7.5 µM; in the data active = activity change below about -75%, passing the limit was not always enough;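 also: luminescence divided by OD600 gain over 9 h not by final OD600 alone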
Mot1-301 SUMO: blocks SUMOylation pathway, rescuing yeast Mot1-301 growth; S. cerevisiae Mot1-301 growth rescue, ATP luminescence, 38.5C; percent above DMSO median, 100 means doubled; growth rescue, % at 18.8 µM; 1% of 320,000 active; AID 2716;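 active = every valid replicate shows activation above 250% relative to neutral control wells; inactive = the rest, any valid replicate at or below 250%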;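 also: OY570 slx delta 5 strain wells were the positive control but not used for scaling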
The depositor's hits bear a star; i = inactive; ? = inconclusive; · = not tested or not shown.

SMILES	hERG protect	KCC2 mod	KCNQ1 pot	KCNQ1 block	AI-2 QS modul	Mot1-301 SUMO
CC(=O)Nc1ccc(C=NNc2ccc([N+](=O)[O-])cc2S(=O)(=O)Nc2ccccc2C(=O)O)cc1	·	·	·	·	·	-14.4
Cc1cc(C)c2sc(NNC(=O)c3ccc(S(=O)(=O)N4CCc5ccccc5C4)cc3)nc2c1	-6.0	-0.035	i	7*	37.0	313.4
O=C(Nc1ccc(Cc2ccncc2)cc1)c1ccco1	1.0	·	i	i	-81.9*	264.1
O=C(CCN1CCc2ccccc2C(c2ccccc2)C1)c1ccc2c(c1)OCCO2 (stereo not drawn)	-31.4	-0.768	i	11*	30.7	24.9
O=C(CN(Cc1ccccc1)C(=O)CCl)c1cccc(Br)c1	·	·	·	·	·	-0.2
O=C(COc1cc(O)c2c(=O)c3ccccc3oc2c1)OCc1ccccc1	-8.0	-1.28	i	i	13.8	179.8
O=c1oc2cc(Oc3c([N+](=O)[O-])cc(C(F)(F)F)cc3[N+](=O)[O-])ccc2c2c1CCCC2	-21.3	-0.499	i	11*	31.6	12.1
CC1Cc2ccccc2N1C(=O)CSc1nc2cc3c(cc2cc1C#N)OCO3 (stereo not drawn)	·	0.516	·	·	·	-4.7
COc1ccc(N2CCN(S(=O)(=O)c3ccc(OC)cc3)CC2)cc1	-6.2	0.138	i	i	7.6	6.6
Cc1ccc(SCC2(O)CCN(S(=O)(=O)c3ccc(Cl)cc3)CC2)cc1	-10.0	·	80*	i	11.2	-2.2
COc1ccccc1/C=C/C(=O)OCC(=O)Nc1c(C)nn(-c2ccccc2)c1C	·	·	·	·	·	7.8
COC(=O)c1ccc(N2C(=O)CC(N(C)CCc3ccc(OC)c(OC)c3)C2=O)cc1 (stereo not drawn)	-10.4	0.319	i	i	74.0	302.6*
Cc1ccc2nc(-c3ccncc3)cc(-c3ccccc3)c2c1	-10.7	·	i	i	31.6	7.0
Cc1nc(-c2ccc(NC(=O)Cc3ccccc3)cc2)cs1	2.1	·	8*	i	5.7	10.6
COc1cccc(C(=O)N2CCC(N3CC(C)OC(C)C3)CC2)c1 (stereo not drawn)	-5.0	0.199	i	i	2.5	16.2
Cc1cccc(NS(=O)(=O)c2cccc(C(=O)NCCCN3CCOCC3)c2)c1	-7.2	·	i	i	9.8	7.6
CC[C@@H](C(=O)[C@@H](C)[C@@H](O)[C@H](C)CCc1ccc(C)c(O)c1C(=O)O)[C@H]1O[C@](CC)([C@H]2CC[C@](O)(CC)[C@H](C)O2)C[C@@H]1C	64.6*	·	76*	i	8.5	-11.4
CCCCn1c(N)c(N(CC(C)C)C(=O)c2cccc(-n3cnnn3)c2)c(=O)[nH]c1=O	-7.7	·	i	i	-10.1	7.2
CO[C@H]1C=CO[C@@]2(C)Oc3c(C)c(O)c4c(O)c(c(C=NN5CCN(C6CCCC6)CC5)c(O)c4c3C2=O)NC(=O)C(C)=CC=C[C@H](C)[C@H](O)[C@@H](C)[C@@H](O)[C@@H](C)[C@H](OC(C)=O)[C@@H]1C	-12.1	-0.657	i	i	-185.1*	·
COc1ccc(S(=O)(=O)NCC(c2ccc3c(c2)OCO3)N2CCOCC2)cc1 (stereo not drawn)	-12.0	·	i	i	-11.3	-1.4
COc1ccc(C(=O)Cn2nnc(-c3ccccc3NC(=O)C3CC3)n2)cc1	-5.9	-0.102	i	i	26.7	-12.1
Cc1ccc(C(C)C)c(OCC(O)CN2CCc3ccccc3C2)c1 (stereo not drawn)	-19.6	·	i	6*	9.7	-3.0
CSc1nnc(C)c(/C=C/Nc2ccc(F)cc2)n1	-3.1	-1.33	i	i	-28.8	-9.9
N/C(Cc1ccc(Cl)c(Cl)c1)=N\OC(=O)c1cccs1	-3.6	0.158	i	i	?	323.5*
COc1ccccc1N1CCN(C(=O)C2CC=CCC2C(=O)O)CC1 (stereo not drawn)	-3.8	-3.57*	i	i	10.6	16.2
SMILES	hERG protect	KCC2 mod	KCNQ1 pot	KCNQ1 block	AI-2 QS modul	Mot1-301 SUMO
Cc1ccc(C(=O)CC(=O)c2ccccc2)cc1	-6.1	·	i	i	27.6	14.2
O=C(N/N=C/c1coc2ccccc2c1=O)c1cc(Br)c(O)c(Br)c1	-30.4	·	i	8*	69.8	-42.3
COC(=O)c1c(-c2ccccc2)noc1C	5.8*	0.258	i	i	23.0	-12.4
COc1ccc2c(c1)CCCC21NC(=O)N(CC(=O)c2cc(F)ccc2F)C1=O (stereo not drawn)	·	·	·	·	·	10.8
CCOc1ccc(S(=O)(=O)NNC(=S)Nc2ccc(Br)cc2)cc1	-7.0	0.014	i	i	13.2	-5.6
Oc1c(Br)cc(Br)cc1C=Nc1cccc2ncccc12	4.8*	·	13*	i	14.7	9.0
S=C(NCc1cccs1)Nc1ccccc1	-6.9	0.0321	i	i	-4.8	-9.6
O=C(CCCCCCCC(=O)c1ccccc1)c1ccccc1	-5.8	-0.867	i	7*	6.5	-3.9
COCCNS(=O)(=O)c1ccc2c3c(cccc13)C(=O)N2C	0.2	0.935	i	i	8.1	-4.4
CCC1(c2ccc(F)cc2)NC(=O)N(CC(=O)NCc2ccc(C)cc2)C1=O (stereo not drawn)	-3.5	·	i	i	-77.7*	8.8
CN(C)C1C(=O)c2ccccc2C1=O	-5.1	-3.71	i	i	-4.8	-5.5
CCNC(=O)[C@@H]1CCCN1C(=O)[C@H](CCCN=C(N)N)NC(=O)[C@H](CC(C)C)NC(=O)[C@@H](CC(C)C)NC(=O)[C@H](Cc1ccc(O)cc1)NC(=O)[C@H](CO)NC(=O)[C@H](Cc1c[nH]c2ccccc12)NC(=O)[C@H](Cc1cnc[nH]1)NC(=O)[C@@H]1CCC(=O)N1	·	·	i	i	8.4	·
O=C(c1nnsc1S(=O)(=O)c1ccc(Cl)cc1)N1CCOCC1	-4.3	0.0324	i	i	-3.1	·
Fc1ccc(/C=N/NC(=S)Nc2ccc(Cl)cc2)cc1F	-7.3	8.56*	i	i	-11.7	-11.2
O=C(O)C1CCN(c2nc(-c3ccccc3)nc3c2oc2ccccc23)CC1	-3.5	-2.85*	i	i	26.6	-0.1
Cc1ccc(S(=O)(=O)N2CCN(C(=O)Cn3c(=O)cnc4ccccc43)CC2)cc1	·	·	·	·	·	-0.5
COc1ccc(N(C(=O)CCl)C(C(=O)NCCc2ccccc2)c2cccs2)cc1Cl (stereo not drawn)	-8.0	-0.375	i	i	17.2	263.6*

Bioassay records (PubChem)
